# Screening results from PubChem BioAssay.
# This is a sample that favours compounds with a hit; in the whole collection about 1.9% have one here.
# TAG inh: inhibitors of triacylglycerol accumulation; inhibition, % at 12.5 µM; AID 651582; H9c2 cells, Nile Red lipid (TAG) fluorescence; cells loaded with 200 µM oleic acid; 230,000 compounds, 0.66% hits;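 active = pattern-corrected inhibition of lipid staining of at least 50% with the nuclear-stain viability signal not falling by more than 50%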;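 note: 0% = DMSO wells and 100% = triacsin C control wells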
# ABHD5-PLIN5 inh: inhibitors of human ABHD5-perilipin-5 interaction. Q00G26+Q8WTS1. Split G. princeps luciferase complementation, luminescence, 4 h. inhibition, % at 4 µM. 360,000 compounds, 0.78% hits;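 active = inhibition above the mean inhibition across every tested compound plus 3 SD, cut at about 22% in these data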;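 note: 0% = DMSO only wells and the 100% control is not disclosed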
# HIF activator: HIF pathway transcriptional activation; U2OS HRE-luciferase reporter, luminescence; normalized: DMSO 0%, desferrioxamine 100%; activation, % at 7.5 µM (by protocol); 300,000 compounds, 0.32% hits;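 active = mean activation of at least 10% of the iron chelator positive control signal, with at least half of replicates also reaching 10%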
# Rad51 HR inh: blocks human Rad51 in homologous recombination. hRad51 DNA strand exchange, fluorescence dequenching. inhibition, % at 10 µM. 200,000 compounds, 0.085% hits. AID 1385;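 active = inhibition above 40% at the single screening dose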;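 note: 0% = DMSO control wells and 100% = blanks with heterologous ssDNA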
# Target sequence (Q06609 whole entry, looked up): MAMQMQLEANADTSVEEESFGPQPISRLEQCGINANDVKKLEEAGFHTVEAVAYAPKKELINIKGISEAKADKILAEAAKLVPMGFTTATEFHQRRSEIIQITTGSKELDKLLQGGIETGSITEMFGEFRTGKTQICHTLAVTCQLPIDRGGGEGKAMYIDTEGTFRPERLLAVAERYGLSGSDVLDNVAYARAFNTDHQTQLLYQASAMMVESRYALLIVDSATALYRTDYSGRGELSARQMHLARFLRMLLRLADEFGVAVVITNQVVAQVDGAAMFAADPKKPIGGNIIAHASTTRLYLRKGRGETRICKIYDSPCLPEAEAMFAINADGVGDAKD
#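 Test system: preformed human Rad51 ssDNA filaments; also added: Donor/quencher-labelled 47-bp dsDNA substrate; doses: 10 µM final, single point; times: 37 °C 15-min filament assembly, 30-min compound preincubation, 15-min exchange; detection: FRET fluorescence dequenching, excitation 485 nm, emission 520 nm; read-out basis: Fluorescence-based percent inhibition, control- and blank-normalised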
# GAA850 FXN act: increases GAA850 frataxin promoter reporter activity. 360,000 compounds, 0.56% hits. activation, % at 6 µM. AID 540364. HEK293 lucGAA850 FXN promoter luciferase reporter, 24 h; percent of 10 µM SAHA response;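 active = activation above the average of all compounds screened plus 3 SD, cutoff fixed separately per campaign, cut at about 7.5% in these data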;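 note: 0% = DMSO wells and 100% = 10 µM SAHA wells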
# Hsp70 act: switches on Hsp70 transcription; activation, % at 10 µM; AID 1203; HeLa Hsp70 promoter luciferase reporter, luminescence; scaled: vehicle 0, proteasome-inhibitor control 100%; 200,000 compounds, 0.04% hits;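 active = activation above the mean across all tested compounds plus 3 SD, cutoff set per campaign, cut at about 5.5% in these data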;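 note: 100% = MG132 at 30 µM as the positive control and 0% = DMSO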
# * marks the source's active call; other numbers are inactive results; i = inactive; nt = no result given; ! = not active in a repeat.
SMILES,TAG inh,ABHD5-PLIN5 inh,HIF activator,Rad51 HR inh,GAA850 FXN act,Hsp70 act
O=C(Nc1cccc(S(=O)(=O)C(F)(F)F)c1)[C@@H]1O[C@H](CO)[C@@H](O)[C@H]1O,3,-2,nt,nt,2,nt
CCCOc1ccccc1N/C(=N/c1nc(C)cc(C)n1)NC(=O)COc1ccc(OC)cc1,-68,-17,0,97*,-2,0
O=C(CCCOc1ccc(Cl)cc1Cl)N/N=C/c1ccccc1O,nt,-3,11*,-26,-1,0
CC(C)N(Cc1ccccc1)C(=O)COC(=O)C1CCCCC1,-4,4,nt,nt,1,nt
COc1ccc(-c2csc(NC(=O)C3CCN(c4ncnc5sc(C)c(C)c45)CC3)n2)cc1OC,43,-6,1,nt,-7,nt
COc1cccc(NC(=S)NC(=O)/C=C/c2ccc(F)cc2)c1,-4,-6,2,nt,3,nt
COc1cccc(C2C3=C(N=c4s/c(=C\c5ccccc5O)c(=O)n42)c2ccccc2CC3)c1OC (stereo unspecified),nt,nt,616*,2,nt,2
O=C(c1ccc2c(c1)OCCCO2)N1CCCCC1,8,2,2,12,2,nt
COc1cc2c(cc1OC)C(NC(=O)c1ccc(C)cc1)CC2=O (stereo unspecified),nt,0,0,nt,1,nt
CCOc1ccccc1-c1c2cc(O)c(=O)cc-2oc2cc(O)c(O)cc12,nt,27*,nt,-74,-1,0
C(=N\Nc1nc2ccccc2[nH]1)/c1cccc2nccnc12,52*,1,47*,11,0,nt
COc1ccc(-c2cc3nc(-c4ccccc4)cc(N4CCN(C(C)=O)CC4)n3n2)cc1,31,9,nt,nt,-2,nt
Cc1ccc(S(=O)(=O)N2CCN(c3ccccn3)CC2)cc1,-2,0,48*,nt,0,nt
Cc1ccc(-c2nc3ccccc3nc2NN)cc1,30,3,18*,5,4,nt
CC(=O)NC(c1ccc(F)c(F)c1)c1nc(-c2cccc(F)c2)cs1 (stereo unspecified),-5,0,nt,nt,1,nt
Oc1ccc(Br)cc1C=Nc1ccc2c3c(cccc13)CC2,nt,2,1,-21,4,0
Cc1cc(C)nc(N2CCCC(C(=O)NCC(c3ccccc3)c3ccccc3)C2)n1 (stereo unspecified),41,-8,0,-5,-1,0
CC(=O)OCCNc1cc(SCc2ccco2)c2nonc2c1[N+](=O)[O-],nt,10,-1,nt,5,0
CN(CC(=O)Nc1cccc(F)c1)C(=O)c1cccc(S(=O)(=O)N2CCN(c3ccc(F)cc3)CC2)c1,-25,-1,nt,nt,-3,nt
COc1ccccc1NC(=O)CN(C)S(=O)(=O)c1cccc2cccnc12,nt,3,29*,nt,2,nt
O=c1cnnc(N/N=C/c2ccccn2)[nH]1,35,-5,75*,-12,-12,nt
CCCS(=O)(=O)NC(=O)C1(C)CCN(C(=O)c2ccc(OC(F)F)cc2)C1 (stereo unspecified),5,12,nt,nt,0,nt
CC(=O)N1CCC(=NNC(=O)c2cc3ccccc3cc2O)CC1,nt,-11,45*,nt,0,nt
CNCc1ccccc1Sc1ccc(O)c(O)c1,nt,23*,0,9,6,0
COc1ccc(S(=O)(=O)N2CCCCC2)cc1NC(=O)CN(Cc1ccco1)Cc1ccco1,-8,1,nt,nt,-2,nt
SMILES,TAG inh,ABHD5-PLIN5 inh,HIF activator,Rad51 HR inh,GAA850 FXN act,Hsp70 act
C/C(=N\NC(=O)c1cc(-c2cccnc2)nc2ccccc12)c1ccc(O)cc1O,nt,6,36*,-8,-5,0
CCOc1cccc(/C=N/NC(=O)c2ccc3c(c2)OCCO3)c1O,nt,-4,12*,nt,-8,nt
NC(=S)NC(=O)/C=C/c1ccccc1,6,-6,0,41*,2,0
CCOc1cc(N2CCOCC2)c(OCC)cc1NC(C)C(=O)N1CCC(C)CC1 (stereo unspecified),nt,2,29*,-3,-1,0
CN(C)CCCN(C(=O)COc1ccc(Cl)cc1)c1nc2cc3c(cc2s1)OCO3,-23,23*,-3,nt,0,nt
CCOC(=O)/C(N=Nc1ccc(F)cc1)=C(/O)c1ccc([N+](=O)[O-])cc1,7,4,14*,nt,1,0
N#C/C(=C\c1ccc(N2CCOCC2)cc1)c1ccccc1,nt,9,5,3,6,0
Cc1ccnc(NC(c2cccnc2)c2ccc3cccnc3c2O)c1 (stereo unspecified),49,14,11*,-10,0,0
CCCN1C(=O)/C(=C/c2ccc(C)o2)NC1=S,nt,nt,0,15,nt,0
COc1cnc(-c2ccccn2)nc1N(C)c1ccccc1,nt,8,114*,nt,-9,nt
COc1ccc(CNc2nc(NCc3ccc(OC)c(OC)c3)n(C(=O)c3cccs3)n2)cc1OC,nt,23*,nt,-2,-4,0
CN(C)C(CNc1ncnc2sc3c(c12)CCCC3)c1ccco1 (stereo unspecified),-62,0,0,nt,0,0
C[C@H](CO)N1C[C@H](C)[C@@H](CN(C)S(=O)(=O)c2cccs2)Oc2c(NC(=O)Cc3ccccc3)cccc2C1=O,5,-4,nt,nt,-2,nt
N#C/C(=C/c1ccc(OCc2ccc(C(=O)O)cc2)cc1)C(=O)Nc1ccccc1,nt,-2,0,nt,3,nt
CCN(CC)S(=O)(=O)c1ccc(NC(=O)COC(=O)CCc2cc(OC)c(OC)c(OC)c2)cc1,nt,-4,-13,9,2,0
CCN(CC)CCOC(=O)c1ccc(N/C=C(/C#N)c2nc(-c3ccc(OC)c(OC)c3)cs2)cc1,61*,11,0,3,2,nt
CC1(C)SC(=S)N(NC(=O)Nc2cccc3ccccc23)C1N(O)C(=O)Nc1ccccc1 (stereo unspecified),nt,-1,0,-3,-2,0
Cc1cccc(/C=N/NC(=O)c2ccc3c(c2)OCCO3)c1O,nt,-3,28*,nt,-6,nt
O=C(CS(=O)(=O)c1ccccc1)Nc1nnc(Cc2ccccc2)s1,3,-9,0,nt,0,nt
O=C(c1ccc(Br)cc1)c1cc([N+](=O)[O-])ccc1N1CCCCC1,59*,-5,1,-1,1,1
CC(C)c1ccc2c(c1)C(c1cccs1)=NNC(c1ccncc1)=N2,-3,-1,-1,24,1,0
COc1ccc2cc3cc(C(=O)Nc4ccccc4N4CCN(C)CC4)oc3nc2c1,53*,12,-1,-1,-7,0
COc1ccc2[nH]c(=O)c(CN(C3CCCCC3)C(c3nnnn3Cc3ccco3)C(C)C)cc2c1 (stereo unspecified),-1,46*,1,nt,6,1
O=C(CSc1ccccc1)NCCSCc1ccccc1,nt,-9,0,1,3,0
O=C(N1CCN(c2ccccn2)CC1)N1c2ccccc2Sc2ccccc21,58*,-7,0,nt,-2,0
